≈ marks a conversion by molar mass, not a printed value.
How the values were obtained:
Mus musculus [1] = species on record: Mus musculus; test: Toxicity in mouse assessed as irritant dose causing ear redness after 24 hours by inflammation assay; type: organism-based; settings: in vivo
Procedure, shortened: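 Compound applied to the mouse ear as an acetone (Me2CO) solution. Ear redness was scored 4 and 24 h after application. […] TPA served as the reference irritant.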

B16 = test: Cytotoxicity against mouse B16 cells by MTT assay; type: functional, cell-based
Mus musculus [2] = species on record: Mus musculus; test: Toxicity in mouse assessed as irritant dose causing ear redness after 4 hours by inflammation assay; type: organism-based; settings: in vivo
Procedure, shortened: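 Test solution in Me2CO applied to the mouse ear; ear redness scored 4 and 24 h after application. […] TPA (12-O-tetradecanoylphorbol 13-acetate) run as reference irritant.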

Structure (SMILES): C=C1[C@H](OC(C)=O)[C@H]2[C@@H](OC(C)=O)[C@@H](C)C[C@]2(OC(C)=O)C(=O)[C@@H](C)/C=C/C(C)(C)C(=O)[C@H](OC(C)=O)[C@H]1OC(=O)c1ccccc1
- ID50 (Mus musculus [1]): > 100 µg

Structure (SMILES): C=C1[C@H](OC(C)=O)[C@@H](OC(C)=O)[C@@H](OC(C)=O)C(C)(C)/C=C/[C@H](C)C(=O)[C@@]2(OC(C)=O)C[C@@](C)(OC(=O)c3ccccc3)[C@H](OC(C)=O)[C@@H]2[C@H]1OC(C)=O
- ID50 (Mus musculus [1]): > 100 µg
- IC50 (B16): > 5 µg/mL

Structure (SMILES): C=C1[C@H](OC(=O)c2ccccc2)[C@@H](OC(C)=O)[C@@H](OC(C)=O)C(C)(C)/C=C/[C@H](C)C(=O)[C@@]2(OC(C)=O)C[C@H](C)[C@H](OC(C)=O)[C@@H]2[C@H]1OC(C)=O
- ID50 (Mus musculus [1]): > 100 µg

Structure (SMILES): CC[C@]1(O)C[C@@H]2CN(CCc3c([nH]c4ccccc34)[C@@](C(=O)OC)(c3cc4c(cc3OC)N(C)[C@H]3[C@@](O)(C(=O)OC)[C@H](OC(C)=O)[C@]5(CC)C=CCN6CC[C@]43[C@@H]65)C2)C1 [VINBLASTINE]
- IC50 (B16): 3.6 µg/mL (≈ 4.44 µM)

Structure (SMILES): CCCCCCCCCCCCCC(=O)O[C@@H]1[C@@H](C)[C@@]2(O)[C@@H](C=C(CO)C[C@]3(O)C(=O)C(C)=C[C@@H]23)[C@@H]2C(C)(C)[C@]12OC(C)=O [PHORBOL MYRISTATE ACETATE]
- ID50 (Mus musculus [2]): 0.012 µg
- ID50 (Mus musculus [1]): 0.0085 µg

Structure (SMILES): C=C1[C@H](OC(=O)c2ccccc2)[C@@H](OC(C)=O)[C@@H](OC(C)=O)C(C)(C)/C=C/[C@H](C)C(=O)[C@@]2(OC(C)=O)C[C@@](C)(OC(C)=O)[C@H](OC(C)=O)[C@@H]2[C@H]1OC(C)=O
- ID50 (Mus musculus [1]): > 100 µg
- IC50 (B16): > 5 µg/mL

Structure (SMILES): C=C1[C@H](OC(C)=O)[C@H]2[C@@H](OC(C)=O)[C@](C)(OC(=O)c3ccccc3)C[C@]2(OC(C)=O)C(=O)[C@@H](C)/C=C/C(C)(C)C(=O)[C@H](OC(C)=O)[C@H]1OC(C)=O
- ID50 (Mus musculus [1]): > 100 µg

Structure (SMILES): C=C1[C@H](OC(C)=O)[C@H]2[C@@H](OC(C)=O)[C@@H](C)C[C@]2(OC(C)=O)C(=O)[C@@H](C)/C=C/C(C)(C)C(=O)[C@H](OC(C)=O)[C@H]1OC(C)=O
- ID50 (Mus musculus [1]): > 100 µg
